This is an account of results in ChEMBL document CHEMBL1141111, “Synthesis and biological evaluation of spin-labeled alkylphospholipid analogs” (J Med Chem, 2005).

The species entered for experiment [1] is Homo sapiens. Nature of the experiment: (§1) Hemolytic effect (100 uM) on human erythrocytes. The class given is functional. The method, boiled down: (§2)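 Blood from a healthy donor was collected in EDTA, the plasma removed, and the cells washed in PBS. Each 1 mL sample held 8.59 × 10^7 erythrocytes in PBS (pH 7.5) with 100 µL of 5.5 mM glucose, plus free lipid (30 nmol) or liposomes (30 or 100 nmol). Samples were shaken 30 min at room temperature and spun at 840g. The supernatant was read with Drabkin's reagent at 540 nm. Results are % of Triton X-100 total lysis, in triplicate.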

The species entered for experiment [2] is Homo sapiens. Nature of the experiment: Hemolytic effect (30 uM) on human erythrocytes upon incubation with liposomes for 30 min in pH 7.5. Type of experiment: functional. The method, boiled down: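 Washed erythrocytes from a healthy donor's EDTA blood, stored at 4 °C and used within 48 h. About 8.59 × 10^7 cells in 1 mL PBS (pH 7.5) with 5.5 mM glucose solution. Extruded LUVET (SL-APL/cholesterol/dicetyl phosphate 10:10:2), 30 nmol lipid, shaken 30 min at room temperature. Supernatant read with Drabkin's reagent at 540 nm, as % of Triton X-100 lysis, in triplicate.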

The species entered for experiment [3] is Homo sapiens. Description: (§3) Hemolytic effect (30 uM) on human erythrocytes upon incubation with lipid for 30 min in pH 7.5. The class given is functional. The procedure, abridged:
as §2

A further experiment has as its system MCF7. Nature of the experiment: Inhibitory concentration against MCF-7 cells gwoth. Type of experiment: functional, cell-based, Homo sapiens. The procedure, abridged: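 MCF7 cells were grown in RPMI-1640 with L-glutamine and 10% heat-inactivated FCS, then seeded at 2 × 10^4 per well the day before treatment. Free or liposomal compound (APL/Ch/DCP 10:10:2, 200 nm extruded LUVs) was serially diluted 200–6.25 µM and applied for 24 h in triplicate. MTT (0.5 mg/mL) was added for 4 h, and formazan was dissolved in DMSO and read at 540 nm. IC50 comes from growth-inhibition curves versus untreated cells, mean ± SD of ≥3 independent experiments.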

Experiment [4] in a line: as §1. The class given is functional. The method, boiled down: as §2
Experiment [5] can be described thus: as §3. The class given is functional. The procedure, abridged:
as §2

The structures appear in SMILES notation.

In the case of `CCCCCCCCCCCCCC1(CCCCOP(=O)([O-])OC2CC[N+](C)(C)CC2)OCC(C)(C)N1[O]` (stereo not drawn), the values for the Hemolysis in the experiment filed under Homo sapiens [1], in the experiment listed under Homo sapiens [2] and in the experiment listed under Homo sapiens [3] were 17.9%, 6.6% and 99%, respectively.

Turning to `CCCCC1(CCCCCCCCCCCCCOP(=O)([O-])OC2CC[N+](C)(C)CC2)OCC(C)(C)N1[O]` (stereo not drawn), 56.4 µM corresponded to half-maximal inhibition in the experiment with MCF7 (mcf7) (IC50). For the same compound, the results for the Hemolysis (in experiment [4]; in the experiment filed under Homo sapiens [2]; in experiment [5]) were 5.3%, 3.2% and 16.1%, respectively.

In the case of `CCCCCCCCCCCCCCCCCCOP(=O)([O-])OC1CC[N+](C)(C)CC1` [PERIFOSINE], in the experiment with MCF7 (Homo sapiens, MCF7), the IC50 – broadly, the concentration that gives 50% inhibition – was 75.8 µM. In addition, the Hemolysis in experiment [4] was determined as 93.5%; in the experiment listed under Homo sapiens [2] it was 3.2%; in experiment [5], 98.1%.

With `CCCCCCCCC1(CCCCCCCCCOP(=O)([O-])OC2CC[N+](C)(C)CC2)OCC(C)(C)N1[O]` (stereo not drawn), the Hemolysis was found to be 5.9% in the experiment filed under Homo sapiens [1], 3.7% in the experiment listed under Homo sapiens [2] and 34.6% in the experiment filed under Homo sapiens [3].

For `CCCCCCC1(CCCCCCCCCCCOP(=O)([O-])OCC[N+](C)(C)C)OCC(C)(C)N1[O]` (stereo not drawn), the results for the Hemolysis in the experiment listed under Homo sapiens [1], in the experiment filed under Homo sapiens [2] and in the experiment listed under Homo sapiens [3] were 20.3%, 4.9% and 98.3%, respectively.

Regarding `CCCCCCC1(CCCCCCCCCCCOP(=O)([O-])OC2CC[N+](C)(C)CC2)OCC(C)(C)N1[O]` (stereo not drawn), the Hemolysis in the experiment listed under Homo sapiens [1] is 5.7%; in the experiment listed under Homo sapiens [2], 4.1%; in the experiment listed under Homo sapiens [3] it was 18.3%.

`CCCCCCCCCCCC1(CCCCCCOP(=O)([O-])OC2CC[N+](C)(C)CC2)OCC(C)(C)N1[O]` (stereo not drawn): the Hemolysis worked out at 6.7% in the experiment listed under Homo sapiens [1], 4.4% in the experiment filed under Homo sapiens [2] and 95.2% in the experiment listed under Homo sapiens [3].
